Arrestin-AP2 inh – blocks beta-arrestin peptide binding to AP2 adaptin. FITC-arrestin peptide / GST-AP2 beads, flow cytometry; AP2 beta2 appendage carries R879A mutation. inhibition, % at 10 µM. actives 0.31% (n = 340,000);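 active means inhibition above a set limit, near 3 SD of compounds lacking own fluorescence, cut at about 54% in these data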
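System: GST-tagged AP2 beta2-adaptin appendage (R879A) on 4 µm glutathione beads / Reagent: FITC-arrestin peptide, 50 nM / Detection: HyperCyt-sampled flow cytometry, FL1 channel, ex 488/em 535 nm / Timing: 12 min plus 1 h, RT / Buffer or medium: PBS plus Tween 20 (0.05%) and BSA (0.1%)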
pCIP destab – p/CIP protein destabilization | F442A p/CIP-EGFP cells, EGFP fluorescence, 16 h | decrease of EGFP signal, % at 10 µM | AID 1984 | actives 0.01% (n = 290,000) | Q05BA5;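 active means EGFP signal decrease of at least 30% at 10 µM or well 3 SD below plate mean, unless failing retest; inactive means the rest, including hits failing retest or dose response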
Target sequence (Q05BA5 1-1403): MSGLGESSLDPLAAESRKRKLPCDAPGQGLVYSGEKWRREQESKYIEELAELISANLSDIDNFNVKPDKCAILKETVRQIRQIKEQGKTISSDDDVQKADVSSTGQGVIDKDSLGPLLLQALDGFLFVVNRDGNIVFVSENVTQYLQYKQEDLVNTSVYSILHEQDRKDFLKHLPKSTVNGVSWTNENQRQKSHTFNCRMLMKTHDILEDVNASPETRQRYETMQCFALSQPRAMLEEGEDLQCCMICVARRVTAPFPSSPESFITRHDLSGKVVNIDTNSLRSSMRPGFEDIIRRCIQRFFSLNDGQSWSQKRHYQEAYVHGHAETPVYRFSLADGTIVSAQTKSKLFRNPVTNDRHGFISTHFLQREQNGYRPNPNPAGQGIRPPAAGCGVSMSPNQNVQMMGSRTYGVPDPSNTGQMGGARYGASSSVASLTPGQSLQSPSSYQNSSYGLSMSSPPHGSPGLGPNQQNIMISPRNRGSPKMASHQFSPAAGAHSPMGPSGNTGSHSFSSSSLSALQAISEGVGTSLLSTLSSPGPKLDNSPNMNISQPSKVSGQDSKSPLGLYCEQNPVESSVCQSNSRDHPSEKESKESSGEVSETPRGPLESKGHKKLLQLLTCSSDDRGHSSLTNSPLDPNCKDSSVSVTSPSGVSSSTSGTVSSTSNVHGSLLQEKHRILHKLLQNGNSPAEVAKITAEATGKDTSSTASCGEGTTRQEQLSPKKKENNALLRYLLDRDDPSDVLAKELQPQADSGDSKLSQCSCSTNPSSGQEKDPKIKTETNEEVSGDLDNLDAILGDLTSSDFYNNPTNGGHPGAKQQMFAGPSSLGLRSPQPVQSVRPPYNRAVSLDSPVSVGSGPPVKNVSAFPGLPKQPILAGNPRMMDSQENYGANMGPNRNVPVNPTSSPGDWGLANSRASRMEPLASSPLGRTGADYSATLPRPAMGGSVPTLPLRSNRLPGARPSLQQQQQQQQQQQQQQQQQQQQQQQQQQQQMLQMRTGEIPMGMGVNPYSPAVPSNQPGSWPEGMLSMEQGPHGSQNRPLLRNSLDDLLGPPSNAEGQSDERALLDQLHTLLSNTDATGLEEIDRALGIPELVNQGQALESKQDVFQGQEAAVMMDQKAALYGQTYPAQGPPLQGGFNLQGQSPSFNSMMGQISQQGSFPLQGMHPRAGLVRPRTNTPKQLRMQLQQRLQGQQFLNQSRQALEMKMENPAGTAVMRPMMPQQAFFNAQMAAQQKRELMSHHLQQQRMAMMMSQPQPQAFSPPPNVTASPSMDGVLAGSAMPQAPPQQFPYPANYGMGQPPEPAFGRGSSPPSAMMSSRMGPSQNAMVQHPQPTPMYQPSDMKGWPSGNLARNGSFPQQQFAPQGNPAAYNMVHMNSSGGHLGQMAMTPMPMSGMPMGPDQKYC
Lipid droplet – modulators of hepatic lipid droplet formation; AML12 mouse hepatocytes, oleate lipid droplets, BODIPY imaging; inhibition, % at 6.5 µM; actives 0.4% (n = 240,000); AID 1656;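 active means lipid droplet intensity inhibited by at least 50%, with more than 500 cells counted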
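Material – mouse AML12 hepatocyte cell line, fixed after treatment · Compound dosing – one dose, 6.5 µM compound · Times – compound with oleate, overnight · Measured by – Image-based BODIPY and DAPI two-channel analysis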
CTSL1 counter – blocks F. hepatica cathepsin L1 in PFM18AAP counter-screen; inhibition, % at 5.96 µM; recombinant F. hepatica cathepsin L1, Z-Leu-Arg-MCA fluorescence; AID 1906; actives 0.49% (n = 300,000);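 active means inhibition above the mean of all tested compounds plus 3 SD, set per screening campaign, cut at about 17% in these data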
Arr AP2 CP1 – human beta-arrestin and AP2 interaction inhibition, cherry pick | GST-AP2 beads, FITC arrestin peptide binding, flow cytometry; GST-fused beta2-adaptin appendage, R879A mutant | shares compounds with Arrestin-AP2 inh | inhibition, % at 10 µM | actives 2% (n = 1,300);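 active means inhibition above a set limit, roughly 3 SD of non-fluorescent compound noise, cut at about 38% in these data; inactive means inhibition at or below that limit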;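 further: loss of bead fluorescence from 50 nM FITC arrestin peptide bound to appendage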
GST-FITC bead – counter-screen for beta-arrestin AP2 inhibitors: GST-GSH bead binding; shares compounds with Arrestin-AP2 inh; GST-fluorescein binding to GSH beads, fluorescence; inhibition, % at 10 µM; AID 588338; actives 2% (n = 1,300);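 active means inhibition above 50%, about 3 SD of the inhibition seen with non-fluorescent compounds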;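 further: fluorescein maleimide labelled GST captured on 4 micron glutathione beads; higher means more loss of bead fluorescence from quenching or blocked binding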
A number is an active result; . = inactive; / = not tested or not shown. Compounds with a hit are over-represented: about 1% of the library has one in this group of screens.

SMILES	Arrestin-AP2 inh	pCIP destab	Lipid droplet	CTSL1 counter	Arr AP2 CP1	GST-FITC bead
CCCn1nc(NC(=O)CC(C)C)c2cc3cccc(C)c3nc21	.	.	.	.	/	/
COc1ccc(CCC(C)NC2CCCCCCC2)cc1 (stereo not drawn)	63.6	.	.	.	.	.
CC1CN(C(=O)COc2ccc3ccccc3c2Br)CC(C)O1 (stereo not drawn)	67	.	.	.	.	.
C=CCN(CC(=O)NCc1ccccc1)C(=O)c1csnn1	.	.	/	.	/	/
COCCn1c(SCC(=O)NC2CCCC(C)C2C)nc2ccccc2c1=O (stereo not drawn)	.	/	/	/	/	/
Cc1ccc(N/C=C2/Sc3ccccc3NC2=O)cc1	82.9	.	.	.	.	.
O=C(NC1CC2CCCC(C1)N2C(=S)NCCc1ccccc1)C1CC1 (stereo not drawn)	55.8	.	.	.	.	.
C=CCN1/C(=C(\C#N)C2=NS(=O)(=O)c3ccccc32)N(C)c2ccccc21	55	.	.	.	.	.
CCOc1cccc(OCCCNCCCOC)c1	93	.	/	.	.	.
COC(=O)C1=C(C(C)=O)C(c2ccc(C(=O)OC)cc2)n2nnnc2N1 (stereo not drawn)	100	.	.	.	.	.
C1=C(CCNc2nnnn2-c2ccccc2)CCCC1	55	.	/	.	.	.
O=S(=O)(c1cccc(-c2cn3cccnc3n2)c1)N1CCCCCC1	61	.	/	.	.	.
O=C(CSc1ccc(-c2ccccc2)nn1)NC1CCCCC1	63	.	.	.	.	.
Cc1nc2ccccc2n1/N=C/c1ccc([N+](=O)[O-])o1	.	/	/	.	/	/
O=C(Cc1ccccc1F)Nc1nc(-c2ccc(F)c(F)c2)cs1	.	.	.	.	/	/
CN(C)c1nc(N)c(C(=O)N=C(N)N)nc1Cl	.	/	/	.	/	/
CCOc1ccc(C(C(=O)NCCC(C)C)N(CCO)C(=O)c2snc(C(N)=O)c2N)cc1 (stereo not drawn)	.	.	.	.	/	/
CC(c1ccccc1)n1c(Cn2ncc3ccccc3c2=O)n[nH]c1=S (stereo not drawn)	54.4	.	.	.	.	.
O=C1CC(c2ccco2)CC(O)=C1C=NCCN1CCN(C(=S)Nc2ccccc2)CC1 (stereo not drawn)	56	.	.	.	.	.
O=C(O)CN1CCN(c2ncc(C(F)(F)F)cc2Cl)CC1	.	.	.	.	/	/
COc1ccccc1Nc1nc2ccc(C)cc2cc1C#N	.	.	/	.	/	/
Cc1cccc(CN2C(=O)N/C(=C/c3ccc(C)s3)C2=O)c1	.	.	.	.	/	/
Cc1ccc(C(=O)Oc2oc(-c3ccccc3)nc2C=Nc2ccc(N(C)C)cc2)cc1	/	.	.	.	/	/
CCn1c(=O)n(CC)c2cc(N3CCCC3)c(NC(=O)c3ccccc3)cc21	.	.	.	.	.	.
Cc1cccc(NC2=C(Cl)C(=O)OC2OC(=O)c2ccco2)c1 (stereo not drawn)	.	.	.	.	/	/
SMILES	Arrestin-AP2 inh	pCIP destab	Lipid droplet	CTSL1 counter	Arr AP2 CP1	GST-FITC bead
Cc1cc(C)cc(NC(=O)C(=O)NCC2CCCN2S(=O)(=O)c2cccs2)c1 (stereo not drawn)	69	/	/	.	.	.
Cc1cccc(NC(=O)Nc2cnccn2)c1C	.	.	.	.	.	.
COc1cc(C2Nc3cccc4cccc(c34)N2)cc(OC)c1O	56	.	.	.	.	.
COc1ccc(S(=O)(=O)N2CCCCC2)cc1NC(=O)c1ccc(=O)[nH]c1	.	.	.	.	.	.
CC(=O)Nc1ccc(NC(=O)CSc2nnc(C)n2-c2ccccc2)cc1	59.8	.	.	.	.	.
COc1ccc(CN(C)CC(=O)Nc2cc3oc4ccccc4c3cc2OC)c(OC)c1	.	.	.	.	.	.
O=C(NCc1cccnc1)c1ccc(Cl)cc1[N+](=O)[O-]	.	.	.	.	/	/
Cc1ccc(-c2nn(-c3ccccc3)cc2C(=O)N2CCN(c3ccccn3)CC2)cc1	56.6	.	.	.	.	.
Cc1cnc(C(=O)OCC(=O)c2ccc(C3CCCCC3)cc2)cn1	57.0	/	/	.	.	.
C/C(=N\NC(=O)c1ccc(CSc2nncn2C)cc1)c1ccc2ccccc2c1	55.0	.	.	.	.	.
Nc1c(C(=O)NCc2cccs2)nnn1CC(=O)Nc1cccc(Cl)c1	99	.	.	.	.	.

Bioassay records: PubChem, several laboratories
